Results taken from ChEMBL document CHEMBL1155469, “Peptide nucleic acids conjugated to short basic peptides show improved pharmacokinetics and antisense activity in adipose tissue” (J Med Chem, 2010).
The source made the active and inactive calls. The calls are words filed in the database; no cut-off is given here.

Columns and labels:
[1] = test system: Mus musculus; test: Acute toxicity in Balb/C mouse assessed as change in organ weight at 2.5 to 12.5 mg/kg, ip administered BID for 5 days measured 48 hrs after last dose; format: organism-based; parameters: dose 2.5-12.5 mg/kg, route intraperitoneal; settings: in vivo
Summary of the method: (§1)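 Male Balb/c mice aged 6–8 weeks, n=4 per group, dosed i.p. with compound suspended in PBS and filter sterilized, 10 ul/g body weight. Body weight tracked throughout the live phase. Under isoflurane anaesthesia, terminal cardiac-puncture bleed; serum taken for transaminases and other chemistries. Sacrifice by cervical dislocation 48 h after last dose, with liver and spleen weighed at necropsy. Kidneys examined by histopathology.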

[2] = test system: Mus musculus; test: Inhibition of PTEN expression in Balb/C mouse kidney assessed as increase in mRNA levels at 2.5 to 12.5 mg/kg, ip administered BID for 5 days measured 48 hrs after last dose […]; format: functional, organism-based
Summary of the method: (§2)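 Male Balb/c mice, n=4 per group, dosed i.p. in PBS and sacrificed 48 h after last dose. Liver, kidney and adipose tissue homogenised at once in 4 M guanidine isothiocyanate, 25 mM EDTA, 50 mM Tris-HCl pH 6. RNA purified on columns and run by fluorescence-based quantitative RT-PCR. Target transcript levels normalised to cyclophilin A and expressed relative to saline-treated controls.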

[3] = test system: Mus musculus; test: Acute toxicity in Balb/C mouse assessed as change in serum chemistry at 2.5 to 12.5 mg/kg, ip administered BID for 5 days measured 48 hrs after last dose; format: organism-based; parameters: dose 2.5-12.5 mg/kg, route intraperitoneal; settings: in vivo; summary of the method: as §1
[4] = test system: Mus musculus; test: Inhibition of PTEN expression in Balb/C mouse liver assessed as increase in mRNA levels at 2.5 to 12.5 mg/kg, ip administered BID for 5 days measured 48 hrs after last dose […]; format: functional, organism-based; summary of the method: as §2
[5] = test system: Mus musculus; test: Inhibition of PTEN expression in Balb/C mouse adipose tissue assessed as increase in mRNA levels at 2.5 to 12.5 mg/kg, ip administered BID for 5 days measured 48 hrs after last dose by […]; format: functional, organism-based; summary of the method: as §2
[6] = test system: Mus musculus; test: Acute toxicity in Balb/C mouse assessed as change in body weight at 2.5 to 12.5 mg/kg, ip administered BID for 5 days measured 48 hrs after last dose; format: organism-based; parameters: dose 2.5-12.5 mg/kg, route intraperitoneal; settings: in vivo; summary of the method: as §1
[7] = test system: Mus musculus; test: Inhibition of PTEN expression in Balb/C mouse white adipose tissue assessed as reduction of full length transcript at 10 to 40 mg/kg, ip administered thrice a week for 2 weeks measured 48 hrs after last dose […]; format: functional, organism-based
[8] = test system: Mus musculus; test: Toxicity in Balb/C mouse assessed as change in serum bilirubin levels at 10 to 40 mg/kg, ip administered thrice a week for 2 weeks measured 48 hrs after last dose; format: organism-based; parameters: dose 10-40 mg/kg, route intraperitoneal; settings: in vivo
Summary of the method: (§3)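 Male Balb/c mice, 6–8 wk, n=4/group, received compound i.p. in PBS (10 ul/g) 3x/wk for 2 wk. Body weight was monitored throughout. At 48 h after the last dose, mice were anesthetized with isoflurane and bled by cardiac puncture. Serum AST, ALT, BUN, bilirubin, glucose and triglycerides were compared with the saline group. ALT rise below 2x normal was counted as absent.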

[9] = test system: Mus musculus; test: Toxicity in Balb/C mouse assessed as change in serum glucose levels at 10 to 40 mg/kg, ip administered thrice a week for 2 weeks measured 48 hrs after last dose; format: organism-based; parameters: dose 10-40 mg/kg, route intraperitoneal; settings: in vivo; summary of the method: as §3
[10] = test system: Mus musculus; test: Toxicity in Balb/C mouse assessed as change in serum AST levels at 10 to 40 mg/kg, ip administered thrice a week for 2 weeks measured 48 hrs after last dose; format: organism-based; parameters: dose 10-40 mg/kg, route intraperitoneal; settings: in vivo; summary of the method: as §3
[11] = test system: Mus musculus; test: Toxicity in Balb/C mouse assessed as change in body weight at 10 to 40 mg/kg, ip administered thrice a week for 2 weeks measured 48 hrs after last dose; format: organism-based; parameters: dose 10-40 mg/kg, route intraperitoneal; settings: in vivo; summary of the method: as §3
[12] = test system: Mus musculus; test: Toxicity in Balb/C mouse assessed as change in serum ALT levels at 10 to 40 mg/kg, ip administered thrice a week for 2 weeks measured 48 hrs after last dose; format: organism-based; parameters: dose 10-40 mg/kg, route intraperitoneal; settings: in vivo; summary of the method: as §3
[13] = test system: Mus musculus; test: Inhibition of PTEN expression in Balb/C mouse liver at 10 to 40 mg/kg, ip administered thrice a week for 2 weeks measured 48 hrs after last dose by Western blot analysis; format: functional, organism-based
Summary of the method: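 Male Balb/c mice, 6–8 wk, n=4/group, dosed i.p. in PBS 3x/wk for 2 wk and killed 48 h after the last dose. Tissue was homogenized in RIPA buffer with protease inhibitors, and protein was measured by Lowry assay. Lysates were run on 10% PAGE and blotted to PVDF. Blots were probed with rabbit anti-PTEN (1:1000) and HRP anti-rabbit (1:2500), with ECL detection.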

[14] = Drug level in Balb/C mouse kidney at 40 mg/kg, ip administered thrice a week for 2 weeks measured 48 hrs after last dose; format: ADME, organism-based; parameters: dose 40 mg/kg, route intraperitoneal; settings: read-out: Drug uptake
Summary of the method: (§4)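 Male Balb/c mice, 6–8 wk, n=4/group, dosed i.p. in PBS 3x/wk for 2 wk at 40 mg/kg and killed 48 h after the last dose. Liver, kidney and adipose tissue were homogenized in SDS extraction buffer and diluted to 0.2 mg tissue/mL. They were hybridized with a digoxigenin/biotin cutting probe, captured on NeutrAvidin, and digested with nuclease S1. Anti-digoxigenin-AP fluorescence was read and quantified against a 0.1–100 nM standard ladder, in quadruplicate.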

[15] = Drug level in Balb/C mouse adipose tissue at 40 mg/kg, ip administered thrice a week for 2 weeks measured 48 hrs after last dose; format: ADME, organism-based; parameters: dose 40 mg/kg, route intraperitoneal; settings: read-out: Drug uptake; summary of the method: as §4
[16] = test system: Mus musculus; test: Toxicity in Balb/C mouse assessed as change in serum triglyceride levels at 10 to 40 mg/kg, ip administered thrice a week for 2 weeks measured 48 hrs after last dose; format: organism-based; parameters: dose 10-40 mg/kg, route intraperitoneal; settings: in vivo; summary of the method: as §3
[17] = test system: Mus musculus; test: Toxicity in Balb/C mouse assessed as change in blood urea nitrogen levels at 10 to 40 mg/kg, ip administered thrice a week for 2 weeks measured 48 hrs after last dose; format: organism-based; parameters: dose 10-40 mg/kg, route intraperitoneal; settings: in vivo; summary of the method: as §3
[18] = test system: Mus musculus; test: Inhibition of PTEN expression in Balb/C mouse kidney at 10 to 40 mg/kg, ip administered thrice a week for 2 weeks measured 48 hrs after last dose
[19] = Drug level in Balb/C mouse liver at 40 mg/kg, ip administered thrice a week for 2 weeks measured 48 hrs after last dose; format: ADME, organism-based; parameters: dose 40 mg/kg, route intraperitoneal; settings: read-out: Drug uptake; summary of the method: as §4

With `Cc1cn(CC(=O)N(CCNC(=O)CN(CCNC(=O)[C@H](CCCNC(=N)N)N(CCNC(=O)[C@H](CCCNC(=N)N)NC(=O)[C@H](CCCCNC(=N)N)NC(=O)[C@H](Cc2ccccc2)NC(=O)[C@H](CCCCNC(=N)N)NC(=O)[C@H](CCCCNC(=N)N)NC(=O)[C@H](CCCCNC(=N)N)NC(=O)[C@H](C)NC(=O)[C@H](CCCNC(=N)N)NC(=O)[C@H](CCCCNC(=N)N)NC(=O)[C@H](Cc2ccccc2)NC(=O)[C@H](C)NC(=O)[C@H](CCCNC(=N)N)NC(=O)[C@H](CCCCNC(=N)N)NC(=O)CN)C(=O)Cn2cc(C)c(=O)[nH]c2=O)C(=O)Cn2ccc(N)nc2=O)CC(=O)NCCN(CC(=O)NCCN(CC(=O)NCCN(CC(=O)NCCN(CC(=O)NCCN(CC(=O)NCCN(CC(=O)NCCN(CC(=O)NCCN(CC(=O)NCCN(CC(=O)NCCN(CC(=O)NCCN(CC(=O)NCCN(CC(=O)NCCN(CC(=O)N[C@@H](CCCCN)C(N)=O)C(=O)Cn2cnc3c(N)ncnc32)C(=O)Cn2ccc(N)nc2=O)C(=O)Cn2cnc3c(N)ncnc32)C(=O)Cn2cc(C)c(=O)[nH]c2=O)C(=O)Cn2ccc(N)nc2=O)C(=O)Cn2cc(C)c(=O)[nH]c2=O)C(=O)Cn2cnc3c(N)ncnc32)C(=O)Cn2ccc(N)nc2=O)C(=O)Cn2cnc3c(N)ncnc32)C(=O)Cn2ccc(N)nc2=O)C(=O)Cn2cnc3c(=O)[nH]c(N)nc32)C(=O)Cn2cnc3c(N)ncnc32)C(=O)Cn2ccc(N)nc2=O)c(=O)[nH]c1=O` as the molecule, how does the Activity [1] read?
The Activity was “Non-toxic”.

And the Activity [2]?
Its Activity is “inactive”.

And the Activity [3]?
The Activity was “Non-toxic”.

And the Activity [4]?
The Activity was “inactive”.

And the Activity [5]?
Its Activity is “inactive”.

And the Activity [6]?
The Activity was “Non-toxic”.

Which Activity [7] does the source give for `Cc1cn(CC(=O)N(CCNC(=O)CN(CCNC(=O)[C@H](CCCCN)N(CCNC(=O)[C@H](CCCCN)NC(=O)[C@@H](N)CCCCN)C(=O)Cn2cc(C)c(=O)[nH]c2=O)C(=O)Cn2ccc(N)nc2=O)CC(=O)NCCN(CC(=O)NCCN(CC(=O)NCCN(CC(=O)NCCN(CC(=O)NCCN(CC(=O)NCCN(CC(=O)NCCN(CC(=O)NCCN(CC(=O)NCCN(CC(=O)NCCN(CC(=O)NCCN(CC(=O)NCCN(CC(=O)NCCN(CC(=O)N[C@@H](CCCCN)C(N)=O)C(=O)Cn2cnc3c(N)ncnc32)C(=O)Cn2ccc(N)nc2=O)C(=O)Cn2cnc3c(N)ncnc32)C(=O)Cn2cc(C)c(=O)[nH]c2=O)C(=O)Cn2ccc(N)nc2=O)C(=O)Cn2cc(C)c(=O)[nH]c2=O)C(=O)Cn2cnc3c(N)ncnc32)C(=O)Cn2ccc(N)nc2=O)C(=O)Cn2cnc3c(N)ncnc32)C(=O)Cn2ccc(N)nc2=O)C(=O)Cn2cnc3c(=O)[nH]c(N)nc32)C(=O)Cn2cnc3c(N)ncnc32)C(=O)Cn2ccc(N)nc2=O)c(=O)[nH]c1=O` here?
Its Activity is “inactive”.

What about the Activity [8] of the same molecule?
The Activity was “Non-toxic”.

What about the Activity [9] of the same molecule?
Its Activity is “Non-toxic”.

And the Activity [10]?
The Activity was “Non-toxic”.

What about the Activity [11] of the same molecule?
Its Activity is “Non-toxic”.

What about the Activity [12] of the same molecule?
The Activity was “Non-toxic”.

And the inhibition [13]?
The inhibition was “inactive”.

And the concentration at 48 h [14]?
Its concentration at 48 h is 355 µM.

And the concentration at 48 h [15]?
Its concentration at 48 h is 4 µM.

What about the Activity [16] of the same molecule?
The Activity was “Non-toxic”.

What about the Activity [17] of the same molecule?
Its Activity is “Non-toxic”.

And the inhibition [18]?
The inhibition was “inactive”.

And the concentration at 48 h [19]?
The concentration at 48 h was 28 µM.
